Results taken from ChEMBL document CHEMBL1240400, “Comparative in vitro activities of nemonoxacin (TG-873870), a novel nonfluorinated quinolone, and other quinolones against clinical isolates” (2010).

Tests used:
Assay type in all cases: functional
Citrobacter freundii = test: Antibacterial activity against Citrobacter freundii by broth dilution method
Outline: (§1)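 Broth microdilution per CLSI in panels spanning a dilution range of each agent. Cation-adjusted Mueller-Hinton broth, final inoculum 5 × 10^5 CFU/ml from a 0.5 McFarland suspension. Incubated overnight at 35°C in ambient air, with quality control strains in each run. MIC reported; values at or below the lowest concentration tested are given as that concentration.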

Acinetobacter baumannii = test: Antibacterial activity against Acinetobacter baumannii by broth dilution method; outline: as §1
Enterobacter cloacae = test: Antibacterial activity against Enterobacter cloacae by broth dilution method
Klebsiella pneumoniae = test: Antibacterial activity against Klebsiella pneumoniae by broth dilution method; outline: as §1
Haemophilus influenzae = test: Antibacterial activity against Haemophilus influenzae by broth dilution method
Outline: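 Broth microdilution per CLSI using Haemophilus Test Medium broth, seeded from a 0.5 McFarland suspension. Incubated overnight at 35°C in ambient air, with quality control strains in each run. MIC read against a tested dilution range; values at the low limit are given as the lowest concentration.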

Proteus mirabilis = test: Antibacterial activity against Proteus mirabilis by broth dilution method
Escherichia coli [1] = test: Antibacterial activity against ciprofloxacin susceptible Escherichia coli by broth dilution method; outline: as §1
Pseudomonas aeruginosa = test: Antibacterial activity against Pseudomonas aeruginosa by broth dilution method
Enterococcus faecalis [2] = test: Antibacterial activity against vancomycin resistant Enterococcus faecalis by broth dilution method
[3] = tested on: Staphylococcus epidermidis; test: Antibacterial activity against methicillin resistant coagulase negative Staphylococcus epidermidis by broth dilution method
Streptococcus viridans = test: Antibacterial activity against Streptococcus viridans by broth dilution method
Outline: (§2)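 Streptococci were tested by CLSI broth microdilution in Mueller-Hinton broth with 3% lysed horse blood, seeded from a 0.5 McFarland suspension. Incubated overnight at 35°C in ambient air, with quality control strains in each run. MIC taken over a per-agent dilution range.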

Enterococcus faecium [4] = test: Antibacterial activity against Enterococcus faecium by broth dilution method
Outline: (§3)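 Clinical isolates tested by CLSI broth microdilution in panels holding serial twofold drug dilutions in cation-adjusted Mueller-Hinton broth. Final inoculum 5 × 10^5 CFU/ml was made from a 0.5 McFarland suspension. Plates were incubated overnight at 35°C in ambient air, and the MIC was read as the lowest concentration inhibiting growth. Quality control strains were included in each run.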

Staphylococcus aureus [5] = test: Antibacterial activity against ciprofloxacin and methicillin resistant Staphylococcus aureus by broth dilution method; outline: as §3
Streptococcus pyogenes = test: Antibacterial activity against Streptococcus pyogenes by broth dilution method; outline: as §2
Staphylococcus = test: Antibacterial activity against methicillin resistant coagulase negative Staphylococcus by broth dilution method
Enterococcus faecalis [6] = test: Antibacterial activity against Enterococcus faecalis by broth dilution method
Streptococcus pneumoniae [7] = test: Antibacterial activity against Levofloxacin susceptible Streptococcus pneumoniae by broth dilution method
Outline: (§4)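 Streptococcus pneumoniae clinical isolates tested by CLSI broth microdilution. A 0.5 McFarland suspension was diluted into Mueller-Hinton broth with 3% lysed horse blood, then tested against serial drug dilutions. Plates were incubated overnight at 35°C in ambient air, and the MIC was read as the lowest inhibitory concentration. Quality control strains were included in each run.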

Streptococcus agalactiae = test: Antibacterial activity against Streptococcus agalactiae by broth dilution method; outline: as §2
Streptococcus pneumoniae [8] = test: Antibacterial activity against Levofloxacin resistant Streptococcus pneumoniae by broth dilution method; outline: as §4
Staphylococcus aureus [9] = test: Antibacterial activity against methicillin susceptible Staphylococcus aureus by broth dilution method
Staphylococcus aureus [10] = test: Antibacterial activity against ciprofloxacin susceptible and methicillin resistant Staphylococcus aureus by broth dilution method; outline: as §3
Escherichia coli [11] = test: Antibacterial activity against ciprofloxacin resistant Escherichia coli by broth dilution method; outline: as §3
Enterococcus faecium [12] = test: Antibacterial activity against vancomycin resistant Enterococcus faecium by broth dilution method; outline: as §3

C[C@@H](O)[C@H]1C(=O)N2C(C(=O)O)=C(SCCNC=N)C[C@H]12 [IMIPENEM ANHYDROUS]
0.5 µg/mL: MIC50 (Klebsiella pneumoniae)
> 32 µg/mL: MIC90 (Acinetobacter baumannii)
2 µg/mL: MIC90 (Citrobacter freundii) | MIC50 (Acinetobacter baumannii) | MIC50 (Proteus mirabilis)
4 µg/mL: MIC90 (Enterobacter cloacae) | MIC90 (Klebsiella pneumoniae) | MIC90 (Haemophilus influenzae)
1 µg/mL: MIC50 (Citrobacter freundii) | MIC50 (Enterobacter cloacae) | MIC50 (Haemophilus influenzae)
8 µg/mL: MIC90 (Proteus mirabilis)

CC(C)(O/N=C(\C(=O)N[C@@H]1C(=O)N2C(C(=O)[O-])=C(C[n+]3ccccc3)CS[C@H]12)c1csc(N)n1)C(=O)O [CEFTAZIDIME]
64 µg/mL: MIC90 (Citrobacter freundii) | MIC50 (Acinetobacter baumannii)
> 128 µg/mL: MIC90 (Acinetobacter baumannii) | MIC90 (Enterobacter cloacae) | MIC90 (Klebsiella pneumoniae) | MIC90 (Pseudomonas aeruginosa)
32 µg/mL: MIC50 (Pseudomonas aeruginosa)
1 µg/mL: MIC (Escherichia coli [1]) | MIC50 (Escherichia coli [1])
128 µg/mL: MIC50 (Enterobacter cloacae)
16 µg/mL: MIC50 (Klebsiella pneumoniae) | MIC90 (Escherichia coli [1])
≤ 1 µg/mL: MIC50 (Citrobacter freundii) | MIC (Haemophilus influenzae) | MIC50 (Haemophilus influenzae) | MIC90 (Haemophilus influenzae) | MIC50 (Proteus mirabilis) | MIC90 (Proteus mirabilis)

CN(C)c1cc(NC(=O)CNC(C)(C)C)c(O)c2c1C[C@H]1C[C@H]3[C@H](N(C)C)C(O)=C(C(N)=O)C(=O)[C@@]3(O)C(O)=C1C2=O [TIGECYCLINE]
0.03 µg/mL: MIC50 (Streptococcus pyogenes) | MIC50 (Streptococcus pneumoniae [7]) | MIC (Streptococcus agalactiae) | MIC50 (Streptococcus agalactiae)
4 µg/mL: MIC90 (Proteus mirabilis)
0.12 µg/mL: MIC90 (Streptococcus viridans) | MIC90 (Enterococcus faecium [4]) | MIC50 (Staphylococcus aureus [9]) | MIC90 (Enterococcus faecium [12])
0.25 µg/mL: MIC (Citrobacter freundii) | MIC50 (Citrobacter freundii) | MIC50 (Enterococcus faecalis [2]) | MIC90 (Enterococcus faecalis [2]) | MIC50 [3] | MIC50 (Staphylococcus aureus [5]) | MIC50 (Staphylococcus) | MIC50 (Enterococcus faecalis [6]) | MIC90 (Enterococcus faecalis [6]) | MIC50 (Escherichia coli [1]) | MIC90 (Staphylococcus aureus [9]) | MIC50 (Staphylococcus aureus [10]) | MIC90 (Staphylococcus aureus [10]) | MIC50 (Escherichia coli [11])
0.08 µg/mL: MIC (Streptococcus pneumoniae [7])
2 µg/mL: MIC90 (Acinetobacter baumannii) | MIC90 (Enterobacter cloacae) | MIC50 (Proteus mirabilis)
0.5 µg/mL: MIC90 (Citrobacter freundii) | MIC90 [3] | MIC90 (Staphylococcus aureus [5]) | MIC50 (Enterobacter cloacae) | MIC50 (Klebsiella pneumoniae) | MIC90 (Staphylococcus) | MIC90 (Escherichia coli [1]) | MIC50 (Haemophilus influenzae)
0.06 µg/mL: MIC50 (Streptococcus viridans) | MIC50 (Enterococcus faecium [4]) | MIC90 (Streptococcus pyogenes) | MIC90 (Streptococcus pneumoniae [7]) | MIC90 (Streptococcus agalactiae) | MIC50 (Streptococcus pneumoniae [8]) | MIC90 (Streptococcus pneumoniae [8]) | MIC50 (Enterococcus faecium [12])
8 µg/mL: MIC50 (Pseudomonas aeruginosa)
1 µg/mL: MIC50 (Acinetobacter baumannii) | MIC90 (Klebsiella pneumoniae) | MIC90 (Haemophilus influenzae)
> 8 µg/mL: MIC90 (Escherichia coli [11]) | MIC90 (Pseudomonas aeruginosa)
